Experimental data published in ChEMBL document CHEMBL3102735, “Enhancing the pharmacodynamic profile of a class of selective COX-2 inhibiting nitric oxide donors” (Bioorg Med Chem, 2014).
pIC50: −log10 of the molar value. Converted amounts (≈) assume the structure as drawn. The source made the active and inactive calls. No cut-off for these calls is given here.

Experiments:
[1] = molecular target: T1, Prostaglandin G/H synthase 2 (Mus musculus) (UniProt Q05769); assay: Inhibition of LPS-induced COX-2 in mouse J774 cells using arachidonic acid as substrate assessed as inhibition of prostaglandin E2 production at 10 uM preincubated for 15 mins followed by substrate addition measured after 30 mins by RIA; type: cell-based
T1 sequence (whole entry): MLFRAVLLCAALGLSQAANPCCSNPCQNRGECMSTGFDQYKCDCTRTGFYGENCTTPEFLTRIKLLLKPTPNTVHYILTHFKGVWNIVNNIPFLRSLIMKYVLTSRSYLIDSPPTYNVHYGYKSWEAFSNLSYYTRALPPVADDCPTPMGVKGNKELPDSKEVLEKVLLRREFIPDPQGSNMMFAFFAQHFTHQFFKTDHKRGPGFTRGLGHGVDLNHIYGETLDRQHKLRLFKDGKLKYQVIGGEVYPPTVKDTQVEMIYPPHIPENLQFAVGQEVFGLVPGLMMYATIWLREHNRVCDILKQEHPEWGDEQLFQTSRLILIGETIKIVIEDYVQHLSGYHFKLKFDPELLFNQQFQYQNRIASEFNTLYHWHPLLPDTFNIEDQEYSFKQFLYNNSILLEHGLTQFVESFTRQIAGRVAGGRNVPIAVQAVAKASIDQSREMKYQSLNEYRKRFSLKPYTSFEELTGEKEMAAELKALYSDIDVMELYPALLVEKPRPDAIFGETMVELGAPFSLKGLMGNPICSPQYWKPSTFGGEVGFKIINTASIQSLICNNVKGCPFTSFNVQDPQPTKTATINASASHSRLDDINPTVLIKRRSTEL

[2] = molecular target: T2, Prostaglandin G/H synthase 1 (Mus musculus) (UniProt P22437); assay: Inhibition of COX-1 in mouse J774 cells using arachidonic acid as substrate assessed as inhibition of prostaglandin E2 production at 10 uM preincubated for 15 mins followed by substrate addition measured after 30 mins by RIA; type: cell-based
T2 sequence (whole entry): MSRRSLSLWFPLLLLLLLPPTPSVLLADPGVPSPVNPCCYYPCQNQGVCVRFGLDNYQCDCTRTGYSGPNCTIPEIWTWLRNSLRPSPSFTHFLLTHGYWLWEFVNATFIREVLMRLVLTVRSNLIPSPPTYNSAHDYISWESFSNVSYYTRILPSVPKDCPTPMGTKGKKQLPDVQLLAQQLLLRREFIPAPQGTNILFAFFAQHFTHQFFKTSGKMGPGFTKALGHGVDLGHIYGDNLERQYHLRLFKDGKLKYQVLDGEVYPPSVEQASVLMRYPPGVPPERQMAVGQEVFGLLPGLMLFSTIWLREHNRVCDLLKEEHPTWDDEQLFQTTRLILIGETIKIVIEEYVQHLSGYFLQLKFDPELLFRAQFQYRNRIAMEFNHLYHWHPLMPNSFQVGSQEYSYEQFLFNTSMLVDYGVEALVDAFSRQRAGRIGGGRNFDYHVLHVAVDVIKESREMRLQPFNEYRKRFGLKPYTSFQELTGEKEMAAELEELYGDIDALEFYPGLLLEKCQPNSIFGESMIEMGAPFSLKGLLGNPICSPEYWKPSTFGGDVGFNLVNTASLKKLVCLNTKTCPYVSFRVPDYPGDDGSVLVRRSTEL
In short: (§1)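 J774 murine macrophages pretreated 15 min with compound (10 µM; lower concentrations 0.01–1 µM where needed), then incubated 30 min at 37 °C with 15 µM arachidonic acid; supernatant PGE2 measured by RIA. Triplicate wells, mean of three experiments of percent inhibition versus control; IC50 by sigmoidal fit.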

[3] = molecular target: T3, Prostaglandin G/H synthase 2 (Mus musculus, UniProt Q05769); assay: Inhibition of LPS-induced COX-2 in mouse J774 cells using arachidonic acid as substrate assessed as inhibition of prostaglandin E2 production preincubated for 15 mins followed by substrate addition measured after 30 mins by RIA; type: cell-based
T3 sequence (Q05769 whole entry): T1 sequence (whole entry)

J774 = assay: Selectivity index, ratio of IC50 for COX-1 to IC50 for COX-2 in mouse J774 cells; type: cell-based
In short: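 J774 macrophages stimulated 24 h with E. coli LPS (10 µg/mL) to induce COX-2, with or without compound (0.01–10 µM); supernatant PGE2 by RIA. Triplicate wells, three experiments, percent inhibition versus control, IC50 by sigmoidal fit; selectivity as COX-1/COX-2 IC50 ratio.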

[4] = molecular target: T4, Prostaglandin G/H synthase 1 (Mus musculus, UniProt P22437); assay: Inhibition of COX-1 in mouse J774 cells using arachidonic acid as substrate assessed as inhibition of prostaglandin E2 production preincubated for 15 mins followed by substrate addition measured after 30 mins by RIA; type: cell-based; in short: as §1
T4 sequence (P22437 whole entry): T2 sequence (whole entry)

Mus musculus [5] = assay: Analgesic activity in Swiss albino mouse assessed as reduction of acetic acid-induced writhing at 40 mg/kg, po measured every 10 mins after 5 mins of administration relative to control; type: functional; parameters: scale not given: the % may be the effect or the level left
In short: (§2)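 Male Swiss albino mice (23–25 g), compound given orally in CMC vehicle; writhing induced by 0.6% acetic acid (10 mL/kg) ip. Stretching movements counted for 10 min, starting 5 min after administration; percent reduction versus CMC-treated animals.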

Mus musculus [6] = assay: Analgesic activity in po dosed Swiss albino mouse assessed as reduction of acetic acid-induced writhing measured every 10 mins after 5 mins of administration; type: functional, organism-based; in short: as §2
Mus musculus [7] = assay: Analgesic activity in Swiss albino mouse assessed as reduction of acetic acid-induced writhing at 20 mg/kg, po measured every 10 mins after 5 mins of administration relative to control; type: functional; parameters: scale not given: the % may be the effect or the level left; in short: as §2
Thoracic aorta [8] = assay: Ex vivo vasorelaxant activity in Wistar rat endothelium thoracic aortic ring assessed as reduction of KCl-induced contraction at 0.001 uM to 10 uM relative to control; type: functional
In short: (§3)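 Endothelium-denuded thoracic aortic rings from male Wistar rats (250–350 g) in oxygenated Tyrode-type buffer at 37 °C, isometric tension recording. Rings precontracted with 30 mM KCl, then 3-fold increasing compound concentrations (1 nM–10 µM) added, also with 1 µM ODQ preincubated. Emax as % of KCl tone; pIC50; mean ± SE of 6–10 experiments.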

Thoracic aorta [9] = assay: Ex vivo vasorelaxant activity in Wistar rat endothelium thoracic aortic ring assessed as reduction of KCl-induced contraction in presence of guanylate cyclase inhibitor ODQ; type: functional; in short: as §3
[10] = Metabolic stability in Sprague-Dawley rat plasma assessed as compound remaining after 60 mins by LC-MS/MS analysis; type: ADME, cell-free; details: read-out: Stability
In short: (§4)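 Compound (12 µL of 1 mM DMSO solution into 588 µL medium) incubated in PBS pH 7.4, pepsin-free SGF pH 1.5, or EDTA rat plasma. Aliquots taken at 0, 30, 60, 120 min and quenched with ice-cold acetonitrile containing internal standard; parent remaining as percent.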

[11] = Metabolic stability in Sprague-Dawley rat plasma assessed as compound remaining after 120 mins by LC-MS/MS analysis; type: ADME, cell-free; details: read-out: Stability; in short: as §4
[12] = Stability of the compound in phosphate buffer saline assessed as compound remaining at pH 7.4 after 120 mins by LC-MS/MS analysis; type: physicochemical; details: read-out: Stability; in short: as §4
[13] = Stability of the compound in phosphate buffer saline assessed as compound remaining at pH 7.4 after 30 mins by LC-MS/MS analysis; type: physicochemical; details: read-out: Stability
In short: (§5)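 1 mM DMSO stock added to 0.01 M PBS (pH 7.4) or 0.05 M simulated gastric fluid without pepsin (pH 1.5 with HCl); incubated in hybridisation oven; aliquots at 0, 30, 60, 120 min quenched with ice-cold acetonitrile containing internal standard; parent remaining (%) measured.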

[14] = Stability of the compound in phosphate buffer saline assessed as compound remaining at pH 7.4 after 60 mins by LC-MS/MS analysis; type: physicochemical; details: read-out: Stability; in short: as §5
[15] = Stability of the compound in simulated gastric fluid assessed as compound remaining at pH 1.5 after 120 mins by LC-MS/MS analysis; type: physicochemical; details: read-out: Stability; in short: as §5
Mus musculus [16] = assay: Analgesic activity in Swiss albino mouse assessed as reduction of acetic acid-induced writhing at 10 mg/kg, po measured every 10 mins after 5 mins of administration relative to control; type: functional; parameters: scale not given: the % may be the effect or the level left; in short: as §2
[17] = Stability of the compound in simulated gastric fluid assessed as compound remaining at pH 1.5 after 30 mins by LC-MS/MS analysis; type: physicochemical; details: read-out: Stability; in short: as §5
[18] = Stability of the compound in simulated gastric fluid assessed as compound remaining at pH 1.5 after 60 mins by LC-MS/MS analysis; type: physicochemical; details: read-out: Stability; in short: as §5
[19] = Metabolic stability in Sprague-Dawley rat plasma assessed as compound remaining after 30 mins by LC-MS/MS analysis; type: ADME, cell-free; details: read-out: Stability; in short: as §4
[20] = Solubility of the compound in phosphate buffer saline at pH 7.4 after 90 mins by HPLC analysis; type: physicochemical
In short: (§6)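 DMSO stock (20 mM) diluted 2 µL into 198 µL PBS 0.01 M pH 7.4 or pepsin-free SGF 0.05 M pH 1.5, duplicate wells, shaken 90 min at 300 rpm. Filtrates analysed by HPLC with photodiode-array detection against seven-point standards (1–200 µM).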

[21] = Solubility of the compound in simulated gastric fluid at pH 1.5 after 90 mins by HPLC analysis; type: ADME; in short: as §6

SMILES | inhibition [1] [%] | inhibition [2] [%] | pIC50 [4] | solubility at 1.5 h [20] [µM] | solubility at 1.5 h [21] [µM] | pIC50 [3] | Ratio IC50 (J774) | Activity (Mus musculus [5]) [%] | Activity (Mus musculus [6]) | Activity (Mus musculus [7]) [%] | Emax (Thoracic aorta [8]) [%] | Activity (Thoracic aorta [9]) | remaining at 1 h [10] [%] | remaining at 2 h [11] [%] | remaining at 2 h [12] [%] | remaining at 0.5 h [13] [%] | remaining at 1 h [14] [%] | remaining at 2 h [15] [%] | Activity (Mus musculus [16]) [%] | remaining at 0.5 h [17] [%] | also measured
Cc1c(CC(=O)NC(CO[N+](=O)[O-])C(=O)O)cc(-c2ccc(S(C)(=O)=O)cc2)n1-c1cccc(F)c1 (racemic) | 100 | 0 | < 5.00 | – | – | 6.85 | > 71 | 50 | Dose-dependent effect | 47 | 18 | inactive | 57.1 | 28.6 | 37.5 | 75 | 50 | 87.5 | 12 | 100 | remaining at 1 h [18]: 93.8%; remaining at 0.5 h [19]: 71.4%
Cc1c(CC(=O)NC(CO[N+](=O)[O-])C(=O)O)cc(-c2ccc(S(C)(=O)=O)cc2)n1-c1ccc(F)cc1 (stereo unspecified) | 100 | 0 | < 5.00 | 90.5 (≈ 47 µg/mL) | 112 (≈ 58.2 µg/mL) | 6.51 | > 32 | 50 | Dose-dependent effect | 29 | 25 | inactive | – | – | – | – | – | – | 0 | – | –
Cc1c(C(N)C(=O)OCCO[N+](=O)[O-])cc(-c2ccc(S(C)(=O)=O)cc2)n1-c1ccc(F)cc1 (stereo unspecified) | – | – | – | 80 (≈ 39.3 µg/mL) | > 200 | – | – | – | – | – | – | – | 0 | 0 | 75 | 75 | 75 | 100 | – | 100 | remaining at 1 h [18]: 100%; remaining at 0.5 h [19]: 0%

The next lines start with results.

inhibition [1] [%] | inhibition [2] [%] | pIC50 [4] | solubility at 1.5 h [20] [µM] | solubility at 1.5 h [21] [µM] | SMILES | pIC50 [3] | Ratio IC50 (J774) | Activity (Mus musculus [5]) [%] | Activity (Mus musculus [6]) | Activity (Mus musculus [7]) [%] | Emax (Thoracic aorta [8]) [%] | Activity (Thoracic aorta [9]) | remaining at 1 h [10] [%] | remaining at 2 h [11] [%] | remaining at 2 h [12] [%] | remaining at 0.5 h [13] [%] | remaining at 1 h [14] [%] | remaining at 2 h [15] [%] | Activity (Mus musculus [16]) [%] | remaining at 0.5 h [17] [%] | also measured
100 | 17 | < 5.00 | – | – | Cc1c(CC(=O)NCCCO)cc(-c2ccc(S(C)(=O)=O)cc2)n1-c1cccc(F)c1 | 7.35 | > 222 | – | – | – | – | – | – | – | – | – | – | – | – | – | –
43 | 27 | < 5.00 | – | – | Cc1c(CC(=O)NC(CCO[N+](=O)[O-])C(=O)O)cc(-c2ccc(S(C)(=O)=O)cc2)n1-c1cccc(F)c1 (racemic) | – | > 6 | 23 | Dose-dependent effect | 10 | 25 | inactive | – | – | – | – | – | – | – | – | –
95 | 0 | < 5.00 | > 200 | 150 (≈ 71.3 µg/mL) | Cc1c(CC(=O)NCCO[N+](=O)[O-])cc(-c2ccc(S(C)(=O)=O)cc2)n1-c1cccc(F)c1 | 6.52 | > 33 | 55 | Dose-dependent effect | 37 | 49 | inactive | – | – | – | – | – | – | 18 | – | –
